For 3 compounds, MIC results are on record in ChEMBL document CHEMBL1221233, “4''-O-(omega-Quinolylamino-alkylamino)propionyl derivatives of selected macrolides with the activity against the key erythromycin resistant respiratory pathogens” (2010).

≈ marks a conversion by molar mass, not a printed value. A value given as a limit tells only on which side of the number the result lay.

What all share (format): functional
For test [1], the system named is Streptococcus pneumoniae. The test can be described thus: Antibacterial activity against efflux-mediated macrolide-resistance Streptococcus pneumoniae Ci137 by broth microdilution method. The method in brief:
(§1)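 MIC by CLSI broth microdilution. In the streptococcal medium, 5% horse serum replaced lysed blood. Compounds were tested as two-fold serial dilutions. Strains were first grown on Columbia agar with 5% sheep blood. The MIC was read as the lowest concentration inhibiting growth.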
(In general: Dilution methods test growth across graded concentrations, often in twofold steps.)

In test [2] the test system is Streptococcus pyogenes. The test can be described thus: Antibacterial activity against constitutive MLS resistance sStreptococcus pyogenes 166 GR-Micro by broth microdilution method. Put shortly: as §1
Test [3] deals with Streptococcus pneumoniae. The test can be described thus: Antibacterial activity against constitutive MLS resistance Streptococcus pneumoniae 58 by broth microdilution method. The method in brief: as §1
The test system of test [4] is Streptococcus pyogenes. The test can be described thus: Antibacterial activity against efflux-mediated macrolide-resistance Streptococcus pyogenes 2 Finland by broth microdilution method. Put shortly:
as §1

Test [5] concerns Streptococcus pneumoniae. The test can be described thus: Antibacterial activity against inducible resistance to macrolide and constitutive resistance to lincosamide Streptococcus pneumoniae 134 GR M by broth microdilution method. The method in brief:
as §1

For the next test, the system named is Haemophilus influenzae. The test can be described thus: Antibacterial activity against Haemophilus influenzae ATCC 49247 by broth microdilution method. The method in brief: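 MIC by broth microdilution following CLSI guidelines, expressed in units of lg/mL. Twofold dilutions prepared in 96-well plates. H. influenzae grown on Mueller-Hinton chocolate agar before testing.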

Test [6] concerns Staphylococcus aureus. The test can be described thus: Antibacterial activity against inducible resistance to macrolide, licosamide and streptogramin Staphylococcus aureus 90256 by broth microdilution method. The method in brief:
(§2)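 Staphylococci were grown on Mueller-Hinton agar and then tested by CLSI-guideline broth microdilution against two-fold serial dilutions of compound. The result was recorded as the minimum inhibitory concentration.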

For test [7], the system named is Staphylococcus aureus. The test can be described thus: Antibacterial activity against efflux-mediated macrolide-resistance Staphylococcus aureus PK1 by broth microdilution method. The method in brief: as §2

Turning to `CC[C@H]1OC(=O)[C@H](C)[C@@H](O[C@H]2C[C@@](C)(OC)[C@@H](OC(=O)CCN(C)CCNc3cc4c(=O)c(C(=O)O)cn(C5CC5)c4cc3Cl)[C@H](C)O2)[C@H](C)[C@@H](O[C@@H]2O[C@H](C)C[C@H](N(C)C)[C@H]2O)[C@](C)(O)C[C@@H](C)CN(C)[C@H](C)[C@@H](O)[C@]1(C)O`, the MIC against Streptococcus pneumoniae [1] is at most 0.125 µg/mL; in the test on Streptococcus pyogenes [2] it was at most 0.125 µg/mL; against Streptococcus pneumoniae [3], at most 0.125 µg/mL; in the test on Streptococcus pyogenes [4] it was at most 0.125 µg/mL; against Streptococcus pneumoniae [5] it was at most 0.125 µg/mL; in the test with Haemophilus influenzae, 1 µg/mL (≈ 0.878 µM). The MIC with Staphylococcus aureus [6] and against Staphylococcus aureus [7] was 0.5 µg/mL (≈ 0.439 µM) in each case.

Consider `CC[C@H]1OC(=O)[C@H](C)[C@@H](O[C@H]2C[C@@](C)(OC)[C@@H](OC(=O)CCNCCNc3ccc4c(=O)c(C(=O)O)cn(C5CC5)c4c3)[C@H](C)O2)[C@H](C)[C@@H](O[C@@H]2O[C@H](C)C[C@H](N(C)C)[C@H]2O)[C@](C)(O)C[C@@H](C)NC(=O)[C@H](C)[C@@H](O)[C@]1(C)O`, for which the MIC is at most 0.125 µg/mL with Streptococcus pneumoniae [1]; 32 µg/mL (≈ 29.3 µM) in the test with Streptococcus pyogenes [2]; 32 µg/mL (≈ 29.3 µM) against Streptococcus pneumoniae [3]; at most 0.125 µg/mL against Streptococcus pyogenes [4]; 64 µg/mL (≈ 58.7 µM) in the test with Streptococcus pneumoniae [5]; 8 µg/mL (≈ 7.34 µM) with Haemophilus influenzae. In addition, the MIC against Staphylococcus aureus [6] and against Staphylococcus aureus [7] was 64 µg/mL (≈ 58.7 µM) in each case.

For the compound `CC[C@H]1OC(=O)[C@H](C)[C@@H](O[C@H]2C[C@@](C)(OC)[C@@H](OC(=O)CCNCCNc3cc4c(cc3F)c(=O)c(C(=O)O)cn4C3CC3)[C@H](C)O2)[C@H](C)[C@@H](O[C@@H]2O[C@H](C)C[C@H](N(C)C)[C@H]2O)[C@](C)(O)C[C@@H](C)CN(C)[C@H](C)[C@H]2OC(=O)O[C@@]21C`, the MIC against Streptococcus pneumoniae [1] is at most 0.125 µg/mL; in the test with Streptococcus pyogenes [2], at most 0.125 µg/mL; in the test on Streptococcus pneumoniae [3] it was at most 0.125 µg/mL; against Streptococcus pyogenes [4] it was at most 0.125 µg/mL; with Streptococcus pneumoniae [5], at most 0.125 µg/mL; in the test with Haemophilus influenzae, 2 µg/mL (≈ 1.76 µM). Besides, the MIC in the test with Staphylococcus aureus [6] was 1 µg/mL (≈ 0.882 µM); against Staphylococcus aureus [7], 0.25 µg/mL (≈ 0.22 µM).
